Laboratory results reported in article PMC7347020 (Science (New York, N.Y.), 2020).
Where two headings read alike, the source gives them in different places.

Columns and labels:
CATΔHD [1] = conditions: cited from earlier work
PARP-1 [2] = biological target: T1, PARP-1 (Homo sapiens, UniProt P09874); assay: FP DNA binding affinity of PARP-1 for SSB-DNA
PARP-1 [3] = biological target: T1, PARP-1; assay: SPR dissociation kinetics of PARP-1 from SSB-DNA; type: binding
PARP-1 [4] = biological target: T1, PARP-1; assay: HXMS of WT PARP-1/SSB-DNA complex; conditions: PARP-1/SSB-DNA complex with versus without inhibitor
PARP-1 [5] = biological target: T1, PARP-1; assay: Classification of PARPi by allosteric effects; conditions: based on HXMS and DNA binding studies
WT PARP-1 = WT PARP-1 (Homo sapiens, UniProt P09874); assay: FP DNA competition; type: binding; conditions: WT PARP-1, with or without inhibitor
PARP-1 W318R [6] = biological target: T2, PARP-1 W318R (Homo sapiens, UniProt P09874, W318R); assay: FP DNA competition, W318R mutant; type: binding
Outline: (§1)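 Fluorescence polarization competition used FAM-labeled SSB-DNA bound by the PARP-1 variant, challenged with unlabeled SSB-DNA, with or without test compound.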

PARP-1 R591C [7] = biological target: T3, PARP-1 R591C (Homo sapiens, UniProt P09874, R591C); assay: FP DNA competition, R591C mutant; type: binding
Outline: as §1

PARP-1 D766/770A [8] = biological target: T4, PARP-1 D766/770A (Homo sapiens, UniProt P09874, D766A/D770A); assay: FP DNA competition, D766/770A mutant; type: binding
Outline: as §1

PARP-1 CAT = PARP-1 CAT (Homo sapiens, UniProt P09874); assay: DSF thermal stability, CAT domain; type: binding
Outline: (§2)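 Protein melting temperature was measured by differential scanning fluorimetry with and without test compound. ΔTM was taken as TM with compound minus TM without compound.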

CATΔHD [9] = assay: DSF thermal stability, CATΔHD; type: binding
Outline: as §2

PARP-1 W318R [10] = biological target: T2, PARP-1 W318R; assay: HXMS of PARP-1 W318R/SSB-DNA; conditions: W318R mutant
PARP-1 R591C [11] = biological target: T3, PARP-1 R591C; assay: HXMS of PARP-1 R591C/SSB-DNA; conditions: R591C mutant
PARP-1 D766/770A [12] = biological target: T4, PARP-1 D766/770A; assay: HXMS of PARP-1 D766/770A/SSB-DNA; conditions: D766/770A mutant
Outline: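 PARP-1 (2.6 μM) was mixed with SSB-DNA (5 μM) and, where applicable, inhibitor (5.2 μM). Deuterium on-exchange ran at RT in 10 mM HEPES pD 7.0, 150 mM NaCl (final 75% D2O). Samples were quenched in ice-cold buffer, frozen in liquid nitrogen, pepsin-digested, separated on C18 and analysed by electrospray MS for per-peptide deuteration.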

PARP-1 [13] = biological target: T1, PARP-1; conditions: cited from earlier work
[14] = system: MMS-treated CAPAN-1 cells; conditions: cited from earlier work
PARP-1 [15] = biological target: T1, PARP-1; assay: PARP-1 catalytic inhibition; type: biochemical; conditions: catalytic inhibitory potency; not shown
[16] = system: MMS-treated CAPAN-1 cells; assay: Chromatin fractionation assay; type: cell-based; conditions: 1, 10 and 25 μM, 0.01% MMS
Outline: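 Chromatin fractionation measured chromatin-bound PARP-1 in cells exposed to 0.01% MMS, with or without test compound.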

[17] = system: ADP-ribosylation activity in cells; assay: Measurement of PAR in cells; type: cell-based; conditions: 0.01, 0.1, 1 and 10 μM, 0.01% MMS
Outline: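 Cells were co-treated with test compound and 0.01% MMS. Cellular poly(ADP-ribose) was detected by western blot with an anti-pan-ADP-ribose binding reagent.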

[18] = system: CAL51 PARP-1−/− cells transfected with PARP-1-GFP; assay: Microirradiation assay, PARP-1-GFP residence at DNA damage sites; type: cell-based
CAPAN-1 cells = assay: Cell survival assay, CAPAN-1; type: cell-based; conditions: cell survival experiment
[19] = system: SUM149PT-BRCA1mut and SUM149PT-BRCA1rev cells; assay: Cell survival assay, SUM149PT-BRCA1mut versus SUM149PT-BRCA1rev; type: cell-based
[20] = system: parental or PARP-1−/− cells; assay: Survival assay, parental or PARP-1−/− cells; type: cell-based; conditions: low concentrations; parental versus PARP-1−/−

T1 sequence (P09874 whole entry): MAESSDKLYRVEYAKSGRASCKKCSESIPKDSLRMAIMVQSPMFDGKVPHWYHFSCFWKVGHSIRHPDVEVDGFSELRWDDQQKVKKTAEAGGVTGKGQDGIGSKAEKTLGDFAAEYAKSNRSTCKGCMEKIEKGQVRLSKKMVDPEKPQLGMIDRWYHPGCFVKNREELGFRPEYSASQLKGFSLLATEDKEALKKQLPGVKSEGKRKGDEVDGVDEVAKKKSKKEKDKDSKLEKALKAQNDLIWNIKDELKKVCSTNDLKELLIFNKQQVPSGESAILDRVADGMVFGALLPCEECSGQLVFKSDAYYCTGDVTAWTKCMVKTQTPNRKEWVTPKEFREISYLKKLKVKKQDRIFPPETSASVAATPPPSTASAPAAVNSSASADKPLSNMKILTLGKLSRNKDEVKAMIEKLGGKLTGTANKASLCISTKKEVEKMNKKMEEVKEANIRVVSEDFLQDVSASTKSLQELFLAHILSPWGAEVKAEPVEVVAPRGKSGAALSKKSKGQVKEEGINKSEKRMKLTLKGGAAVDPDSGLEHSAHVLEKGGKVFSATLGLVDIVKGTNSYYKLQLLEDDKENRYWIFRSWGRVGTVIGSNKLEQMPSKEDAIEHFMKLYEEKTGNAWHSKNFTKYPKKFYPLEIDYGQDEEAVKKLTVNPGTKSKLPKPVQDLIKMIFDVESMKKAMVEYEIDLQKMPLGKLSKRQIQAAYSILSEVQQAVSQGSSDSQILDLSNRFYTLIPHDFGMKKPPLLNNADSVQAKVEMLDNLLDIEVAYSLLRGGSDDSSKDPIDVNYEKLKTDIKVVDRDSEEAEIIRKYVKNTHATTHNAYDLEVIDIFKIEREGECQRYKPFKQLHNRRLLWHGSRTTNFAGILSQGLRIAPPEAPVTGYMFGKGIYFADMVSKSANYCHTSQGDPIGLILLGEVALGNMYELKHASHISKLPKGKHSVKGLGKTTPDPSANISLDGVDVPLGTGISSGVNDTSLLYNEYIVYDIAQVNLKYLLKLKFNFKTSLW
WT PARP-1, sequence (P09874 whole entry): as above
T4 sequence (P09874 whole entry D766A/D770A): as the sequence (P09874 whole entry) above, with D766A, D770A counted along it
T2 sequence (P09874 whole entry W318R): as the sequence (P09874 whole entry) above, with W318R counted along it
T3 sequence (P09874 whole entry R591C): as the sequence (P09874 whole entry) above, with R591C counted along it
PARP-1 CAT, sequence (P09874 661-1014 limits assumed): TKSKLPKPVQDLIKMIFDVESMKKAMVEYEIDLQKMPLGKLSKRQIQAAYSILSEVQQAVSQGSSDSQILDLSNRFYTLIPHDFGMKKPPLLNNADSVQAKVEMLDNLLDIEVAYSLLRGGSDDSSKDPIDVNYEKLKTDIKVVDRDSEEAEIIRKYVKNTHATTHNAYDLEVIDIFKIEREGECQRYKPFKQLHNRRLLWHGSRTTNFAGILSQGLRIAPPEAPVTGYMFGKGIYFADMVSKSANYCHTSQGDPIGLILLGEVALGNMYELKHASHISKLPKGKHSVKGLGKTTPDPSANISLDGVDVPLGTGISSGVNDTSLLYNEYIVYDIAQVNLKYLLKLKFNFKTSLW

In the case of NC(=O)c1ccc[n+]([C@@H]2O[C@H](COP(=O)([O-])OP(=O)(O)OC[C@H]3O[C@@H](n4cnc5c(N)ncnc54)[C@H](O)[C@@H]3O)[C@@H](O)[C@H]2O)c1 [NAD^+], the “binding to CAT versus CATΔHD” value (CATΔHD [1]) is given as “only bind to CATΔHD”.

For NC(=O)c1cccc2cn(-c3ccc([C@@H]4CCCNC4)cc3)nc12 [niraparib], the “decrease in PARP-1 SSB DNA binding affinity” value (from here on “decrease”) (PARP-1 [2]) was 3–5 fold, the “influence on dissociation (kd) of PARP-1 from a DNA break (in words)” value (shortened to “influence on dissociation (kd)”) (PARP-1 [3]) was “slightly accelerated release” and the “allosteric effect on PARP-1 (HX changes)” value (PARP-1 [4]) was “stronger allosteric effects to the HD”. The “PARPi type by allosteric effect” value (PARP-1 [5]) was “Type III”.

For Nc1ncnc2c1ncn2[C@@H]1O[C@H](C(=O)N2CCN(CC(=O)Nc3cccc4c3CNC4=O)CC2)[C@@H](O)[C@H]1O [EB-47], the “influence on PARP-1 SSB DNA binding affinity (in words)” value (PARP-1 [2]) was “large increase in SSB DNA binding affinity”, the “influence on dissociation (kd)” value (PARP-1 [3]) was “markedly slowed release from DNA” and the “PARP-1 retention on SSB-DNA” value (WT PARP-1) was “increased the retention of WT PARP-1 on DNA”. For the same compound, the “PARP-1 retention on SSB-DNA” value (PARP-1 W318R [6]) was “unaffected”, the “PARP-1 retention on SSB-DNA” value (PARP-1 R591C [7]) was “unaffected” and the “PARP-1 release from / retention on a DNA break” value (PARP-1 D766/770A [8]) was “insensitive”. For the same compound, the “binding to PARP-1 CAT” value (PARP-1 CAT) was “bound”, the “binding to CATΔHD” value (CATΔHD [9]) was “bound” and the “allosteric effect on PARP-1 (HX changes)” value (PARP-1 [4]) was “highly localized destabilization of the helical domain (HD)”. The “allosteric effect on PARP-1 (HX changes)” value (PARP-1 W318R [10]) was “destabilization of the αB and αF helices of the HD”, the “allosteric effect on PARP-1 (HX changes)” value (PARP-1 R591C [11]) was “destabilization of the αB and αF helices of the HD” and the “allosteric effect on PARP-1 (HX changes)” value (PARP-1 D766/770A [12]) was “no longer influenced PARP-1 allostery”. For the same compound, the “PARPi type by allosteric effect” value (PARP-1 [5]) was “Type I” and the “affinity for PARP-1” value (PARP-1 [13]) was “nM range”.

In the case of NC(=O)c1cccc([C@@H]2O[C@H](COP(=O)(O)OP(=O)(O)OC[C@H]3O[C@@H](n4cnc5c(N)ncnc54)[C@H](O)[C@@H]3O)[C@@H](O)[C@H]2O)c1 [BAD, benzamide adenine dinucleotide], the “PARPi type by allosteric effect” value (PARP-1 [5]) is listed as “Type I” and the “binding to CAT versus CATΔHD” value (CATΔHD [1]) is listed as “only bind to CATΔHD”.

In the case of CNCc1ccc(-c2[nH]c3cc(F)cc4c3c2CCNC4=O)cc1 [rucaparib], the “decrease” value (PARP-1 [2]) is reported as 3–5 fold, the “influence on dissociation (kd)” value (PARP-1 [3]) is reported as “slightly accelerated release” and the “allosteric effect on PARP-1 (HX changes)” value (PARP-1 [4]) is reported as “stronger allosteric effects to the HD”. For the same compound, the “PARPi type by allosteric effect” value (PARP-1 [5]) was “Type III”.

For Cn1ncnc1[C@H]1c2n[nH]c(=O)c3cc(F)cc(c23)N[C@@H]1c1ccc(F)cc1 [talazoparib], the “PARP-1 trapping in cells” value [14] is listed as “most efficient trapper of the clinical inhibitors”.

With C[C@]1(c2nc3c(C(N)=O)cccc3[nH]2)CCCN1 [veliparib] the “decrease” value (PARP-1 [2]) was 3–5 fold, the “influence on dissociation (kd)” value (PARP-1 [3]) was “slightly accelerated release” and the “PARP-1 retention on SSB-DNA” value (WT PARP-1) was “not significant”. The “allosteric effect on PARP-1 (HX changes)” value (PARP-1 [4]) was “stronger allosteric effects to the HD”, the “PARPi type by allosteric effect” value (PARP-1 [5]) was “Type III” and the “PARP-1 trapping in cells” value ([14]; chromatin fractionation) was “poor PARP-1 trapper”.

In the case of COC(=O)c1cnc(N2CCN(C(=O)c3ccc(-c4nc5c(C(N)=O)cccc5[nH]4)cc3)CC2)nc1 [UKTT15], the IC50 (PARP-1 [15]) is reported as 2.6 nM, the “increase in PARP-1 affinity for DNA relative to no inhibitor” value (PARP-1 [2]; WT PARP-1) is reported as 3.5 fold and the “PARP-1 retention on SSB-DNA” value (WT PARP-1) is reported as “strong PARP-1 retention on a DNA break”. The “PARP-1 release from / retention on a DNA break” value (PARP-1 D766/770A [8]) was “still retained on DNA”, the “allosteric effect on PARP-1 (HX changes)” value (PARP-1 [4]) was “profound changes to the HX behavior of PARP-1” and the “PARPi type by allosteric effect” value (PARP-1 [5]) was “Type I”. The “PARP-1 trapping on DNA in cells” value [16] was “increased ability to trap PARP-1 on DNA”, the “inhibition of ADP-ribosylation activity in cells (PAR levels)” value [17] was “not better than veliparib” and the “PARP-1-GFP residence time at sites of UV laser-induced damage” value [18] was “increase in the PARP-1-GFP residence time”. The “killing of CAPAN-1 cells” value (CAPAN-1 cells) was “more efficient than veliparib”, the “BRCA selectivity of cell killing” value [19] was “killing of the SUM149-BRCA1mut cells at a lower concentration compared to the SUM149PT-BRCA1rev cells” and the “PARP-1 dependence of cell killing” value [20] was “required PARP-1 expression”.
